In ChEMBL document CHEMBL5506039, “Discovery and Optimization of Tambjamines as a Novel Class of Antileishmanial Agents” (J Med Chem, 2024):
Active and inactive are the calls of the source. No cut-off for these calls is given here.

Columns and labels:
[1] = Cytotoxicity against mouse J774.A1 cells assessed as cell survival at 0.1 uM measured after 96 hrs by SYBR Green II dye based analysis relative to control; assay type: toxicity; details: read-out: Survival
Method in brief: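 Uninfected J774A.1 mouse macrophages were plated at 1 × 10⁴ cells/well in DMEM with 10% heat-inactivated FBS and left 3 h at 37 °C to reattach. Compounds were added from DMSO, and analogues were screened at 0.1 μM. After 96 h at 37 °C in 5% CO₂, medium was removed. SYBR Green II (1:1000 in 1% Triton/PBS) was added for 1 h in the dark at room temperature, and fluorescence was read at Ex 485/Em 535 as a DNA-content measure of viability.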

[2] = Apparent elimination half life in male ICR-CD1 mouse liver at 40 mg/kg, po administered as single dose and measured upto 72 hrs; assay type: ADME, organism-based; details: in vivo
Method in brief: (§1)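 Oral (intragastric) single dose, formulated in 50% PEG-400:50% sterile water, given to male ICR-CD1 mice (23–28 g), three per time point. Terminal cardiac-puncture blood (heparinized) and liver taken at 0, 0.5, 1, 2, 4, 8, 24, 30, 48, 54 and 72 h. Plasma separated by centrifugation at 4 °C. Samples held at −80 °C before drug quantitation and PK parameter calculation.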

[3] = Cytotoxicity against mouse J774.A1 cells assessed as reduction in cell survival measured after 96 hrs by SYBR Green II dye based analysis; assay type: toxicity
Method in brief: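 Uninfected J774A.1 macrophages, 1 × 10⁴ cells/well in DMEM/10% HI-FBS, reattached 3 h, then exposed to compounds for 96 h. DNA content read after lysis with SYBR Green II (1:1000 in 1% Triton/PBS), 1 h dark at room temperature, fluorescence Ex 485/Em 535.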

[4] = Cmax in male ICR-CD1 mouse liver at 40 mg/kg, po administered as single dose and measured upto 72 hrs; assay type: ADME, organism-based; details: in vivo; method in brief: as §1
[5] = Cmax in male ICR-CD1 mouse plasma at 40 mg/kg, po administered as single dose and measured upto 72 hrs; assay type: ADME, organism-based; details: in vivo; method in brief: as §1
[6] = Mutagenicity in Salmonella typhimurium TA100 assessed as increase in revertant rate upto 10 uM incubated for 96 hrs in presence of S9 fraction by AMES test; assay type: toxicity, subcellular; details: salmonella enterica subsp. enterica serovar typhimurium, s9, 96 h
Method in brief: (§2)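 96-well Ames format: overnight 37 °C cultures of TA98 and TA100 mixed with exposure medium, with or without S9. Compound tested up to 10 μM, plates incubated 96 h at 37 °C and positive wells over background scored visually. Positive controls were 2-aminoanthracene (with S9) and 4-nitroquinoline N-oxide plus 2-nitrofluorene (without S9).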

[7] = AUC (0 to infinity) in male ICR-CD1 mouse plasma at 40 mg/kg, po administered as single dose and measured upto 72 hrs; assay type: ADME, organism-based; details: in vivo; method in brief: as §1
[8] = Therapeutic index, ratio of EC50 for mouse J774.A1 cells to EC50 for antileishmanial activity against Leishmania mexicana MNYC/BZ/62/M379 amastigotes expressing red-shifted firefly luciferase from integrated ribosomal (28S) RNA locus infected in mouse J774.A1 cells; assay type: toxicity, cell-based; details: read-out: TI
[9] = Mutagenicity in Salmonella typhimurium TA100 assessed as increase in revertant rate upto 10 uM incubated for 96 hrs in absence of S9 fraction by AMES test; assay type: toxicity; details: salmonella enterica subsp. enterica serovar typhimurium, s9, 96 h; method in brief: as §2
[10] = AUC (0 to infinity) in male ICR-CD1 mouse liver at 40 mg/kg, po administered as single dose and measured upto 72 hrs; assay type: ADME, organism-based; details: in vivo; method in brief: as §1
[11] = Mutagenicity in Salmonella typhimurium […] assessed as increase in revertant rate upto 10 uM incubated for 96 hrs in presence of S9 fraction by AMES test; assay type: toxicity, subcellular; details: salmonella enterica subsp. enterica serovar typhimurium, s9, 96 h; method in brief: as §2
Leishmania mexicana [12] = assay: Antileishmanial activity against Leishmania mexicana MNYC/BZ/62/M379 amastigotes expressing red-shifted firefly luciferase from integrated ribosomal (28S) RNA locus infected in mouse J774.A1 cells assessed as inhibition of parasite growth at 0.1 uM measured after 96 hrs by luminescence based analysis relative to control; assay type: functional; details: MNYC/BZ/62/M379, J774.A1, read-out: INH
Leishmania mexicana [13] = assay: Antileishmanial activity against Leishmania mexicana MNYC/BZ/62/M379 amastigotes expressing red-shifted firefly luciferase from integrated ribosomal (28S) RNA locus infected in mouse J774.A1 cells assessed as parasite survival at 0.1 uM measured after 96 hrs by luminescence based analysis relative to control; assay type: functional; details: MNYC/BZ/62/M379, J774.A1
[14] = Tmax in male ICR-CD1 mouse plasma at 40 mg/kg, po administered as single dose and measured upto 72 hrs; assay type: ADME, organism-based; details: in vivo; method in brief: as §1
Leishmania mexicana [15] = assay: Antileishmanial activity against Leishmania mexicana amastigotes expressing red-shifted firefly luciferase from integrated ribosomal (28S) RNA locus infected in female BALB/c mouse assessed as retardation of lesion progression by measuring reduction in luminescence signal over infected footpad at …; assay type: functional, organism-based; details: dose 40.0 mg/kg/day, route po, time 20-29 day
[16] = Metabolic stability in pre-warmed pooled human liver microsomes assessed as half life at 1 uM measured upto 60 mins by LC-MS analysis; assay type: ADME, Microsome
Method in brief: (§3)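 Compound at 1 μM final with 0.5 mg/mL pooled human or mouse liver microsomes, 1.3 mM NADP and 3.3 mM MgCl₂ in 100 mM potassium phosphate, pH 7.4. Reaction started with 1 U/mL G6PD at 37 °C with shaking.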

[17] = Apparent elimination half life in male ICR-CD1 mouse plasma at 40 mg/kg, po administered as single dose and measured upto 72 hrs; assay type: ADME, organism-based; details: in vivo; method in brief: as §1
HepG2 = assay: Cytotoxicity against human HepG2 cells assessed as inhibition of cell growth incubated for 48 hrs by MTT assay; assay type: toxicity, cell-based
Method in brief: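 HepG2 cells, 2.5 × 10⁴/well in supplemented complete MEM, settled overnight at 37 °C, 5% CO₂. Compounds given as 11 duplicate 1.6-fold dilutions, 10 to 0.15 μg/mL, for 48 h. MTT added for 1 h in the dark at room temperature, formazan dissolved in acidified isopropanol, absorbance read. Triplicate runs; IC50 by sigmoidal variable-slope regression.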

Leishmania mexicana [18] = assay: Antileishmanial activity against Leishmania mexicana MNYC/BZ/62/M379 amastigotes expressing red-shifted firefly luciferase from integrated ribosomal (28S) RNA locus infected in mouse J774.A1 cells assessed as reduction in parasite survival measured after 96 hrs by luminescence based analysis; assay type: functional, organism-based; details: MNYC/BZ/62/M379, J774.A1, 96 h
Method in brief: (§4)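 J774A.1 macrophages infected with stationary-phase luciferase-expressing promastigotes at 10:1 parasites:macrophage, overnight at 37 °C, 5% CO₂. Non-internalized parasites washed off and 1 × 10⁴ cells/well replated in MEM/10% HI-FBS. Compounds in DMSO added as serial 3-fold dilutions (typically 10 μM–1 nM) for 96 h. Luciferase luminescence read; EC50 from log-transformed sigmoidal variable-slope fit. Mean ± SD of ≥2 independent experiments.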

[19] = AUC (0 to last) in male ICR-CD1 mouse liver at 40 mg/kg, po administered as single dose and measured upto 72 hrs; assay type: ADME, organism-based; details: in vivo; method in brief: as §1
Leishmania mexicana [20] = assay: Antileishmanial activity against Leishmania mexicana amastigotes expressing red-shifted firefly luciferase from integrated ribosomal (28S) RNA locus infected in female BALB/c mouse assessed as retardation of lesion progression by measuring reduction in footpad lesion at 40 mg/kg/day, po …; assay type: functional, organism-based; details: time 20-29 day
[21] = AUC (0 to last) in male ICR-CD1 mouse plasma at 40 mg/kg, po administered as single dose and measured upto 72 hrs; assay type: ADME, organism-based; details: in vivo; method in brief: as §1
[22] = Extrapolated AUC in male ICR-CD1 mouse plasma at 40 mg/kg, po administered as single dose and measured upto 72 hrs; assay type: ADME, organism-based; details: in vivo; method in brief: as §1
[23] = Metabolic stability in pre-warmed pooled mouse liver microsomes assessed as half life at 1 uM measured upto 60 mins by LC-MS analysis; assay type: ADME, Microsome; method in brief: as §3
[24] = Mutagenicity in Salmonella typhimurium […] assessed as increase in revertant rate upto 10 uM incubated for 96 hrs in absence of S9 fraction by AMES test; assay type: toxicity; details: salmonella enterica subsp. enterica serovar typhimurium, s9, 96 h; method in brief: as §2
[25] = Extrapolated AUC in male ICR-CD1 mouse liver at 40 mg/kg, po administered as single dose and measured upto 72 hrs; assay type: ADME, organism-based; details: in vivo; method in brief: as §1
[26] = Tmax in male ICR-CD1 mouse liver at 40 mg/kg, po administered as single dose and measured upto 72 hrs; assay type: ADME, organism-based; details: in vivo; method in brief: as §1
Leishmania donovani = assay: Antileishmanial activity against Leishmania donovani amastigotes expressing red-shifted firefly luciferase from integrated ribosomal (28S) RNA locus infected in mouse J774.A1 cells assessed as reduction in parasite growth measured after 96 hrs by luminescence based analysis; assay type: functional, organism-based; details: J774.A1, 96 h; method in brief: as §4
[27] = Therapeutic index, ratio of IC50 for human HepG2 cells to EC50 for antileishmanial activity against Leishmania donovani amastigotes expressing red-shifted firefly luciferase from integrated ribosomal (28S) RNA locus infected in mouse J774.A1 cells; assay type: toxicity, cell-based; details: read-out: TI
Method in brief: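 TI computed as HepG2 IC50 divided by L. donovani EC50. HepG2: MTT assay with 48 h exposure to 10–0.15 μg/mL (1.6-fold dilutions), triplicates, sigmoidal variable-slope fit. Amastigotes: J774A.1 macrophages infected with RS-luciferase promastigotes at 10:1, washed after 24 h, then 96 h compound exposure (3-fold dilutions, 10 μM–1 nM) in MEM/10% HI-FBS at 37 °C, 5% CO₂; luciferase readout.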

| Structure (SMILES) | viability at 96 h, 0.1 µM [1] [%] | EC50 at 96 h [3] [nM] | selectivity ratio [8] | percent inhibition of parasite growth at 0.1 µM (Leishmania mexicana [12]) [%] | survival at 0.1 µM (Leishmania mexicana [13]) [%] | Activity (Leishmania mexicana [15]) | half-life at 1 µM [16] [min] | IC50 (HepG2) [nM] | EC50 (Leishmania mexicana [18]) [nM] | Activity (Leishmania mexicana [20]) | half-life at 1 µM [23] [min] | EC50 (Leishmania donovani) [nM] | selectivity ratio [27] | also measured |
| --- | --- | --- | --- | --- | --- | --- | --- | --- | --- | --- | --- | --- | --- | --- |
| CCc1ccc(C2=N/C(=C\NC3CCCCCC3)C(C)=C2C)[nH]1.Cl | 71.2 | 1140 | 28 | > 96 | 3.7 | Active | > 60 | 2990 | 40.9 | Active | > 60 | – | – | betat1/2(app) [2]: > 36 h; Cmax [4]: 3667 ng/mL; Cmax [5]: 35 ng/mL; Activity [6]: Non-Toxic; AUC [7]: 206250 ng·h/mL; Activity [9]: Non-Toxic; AUC [10]: 23043 ng·h/mL; Activity [11]: Non-Toxic; Tmax [14]: 0 h; betat1/2(app) [17]: > 72 h; AUClast [19]: 22982 ng·h/mL; AUClast [21]: 2421 ng·h/mL; %AUCextra [22]: 98.8%; Activity [24]: Non-Toxic; %AUCextra [25]: 0.262%; Tmax [26]: 120 min |
| COC1=CC(c2ccc[nH]2)=N/C1=C\NC1CCCCCC1.Cl | 99.6 | 550 | 17 | > 95 | 4.84 | – | 52.1 | – | 32.5 | – | – | 139 | 73 | – |
| CC1=C(C)/C(=C/NC2CCCCCC2)N=C1c1ccc[nH]1.Cl | 62.8 | 908 | 16 | < 80 | 18.2 | – | 45.1 | 21300 | 55 | – | – | 79.5 | 268 | – |
| CC1=C(C)/C(=C/NC2CCCCCC2)N=C1c1ccc(CC(C)C)[nH]1.Cl | 74.5 | 1240 | 28 | > 96 | 2.3 | – | > 60 | – | 44.3 | – | > 60 | – | – | – |
| C(/NC1CCCCC1)=C1/N=C(c2ccc[nH]2)C2=C1CCCC2.Cl | 60.3 | 2930 | 23 | – | 40.9 | Active | 26.7 | 8210 | 130 | Active | – | – | – | – |
| CCC1=C(CC)/C(=C/N[C@H]2CC[C@H](C)CC2)N=C1c1ccc[nH]1.Cl | 87.8 | 1420 | 19 | – | 17.1 | Active | 23.3 | 15900 | 73.3 | Active | – | – | – | – |
